Assay results from PubChem BioAssay.
Records with an inconclusive call do not appear.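 The calls were made as follows, unless noted: active = viability at or below 27.92% in each of two runs, the all-compound median minus 4 SD; inconclusive = no clear call, values can overlap the other calls; inactive = the rest.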

Tests used:
[1] = S. cerevisiae growth inhibition in permissive medium (OD615), pilot counter-assay for S. cerevisiae lifespan shortening project, permissive growth control (AID 705;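 active = growth inhibition above 25% in both replicates, a cutoff set 3 SD above the mean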); settings: OD615, 24 h, at 10 µM, active compounds read high
In short: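 Material: engineered DeaD yeast; Compound: one dose 10 µM, DMSO 0.25% final; Detection: absorbance (optical density) at 615 nm; Buffer or medium: permissive raffinose/galactose medium; Timing: 24 h exposure, 30 °C.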

[2] = S. cerevisiae growth inhibition in restrictive medium, OD615, pilot screen, restrictive growth control, yeast lifespan reduction project (AID 706;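 active = growth inhibition above a set limit, 3 SD over mean compound inhibition, in both replicates, cut at about 43% in these data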;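 also: modified DeaD lifespan yeast strain shifted to restrictive glucose medium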); settings: OD615, 48 h, at 10 µM, active compounds read high
In short: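 Buffer or medium: restrictive glucose medium (CSMM-D); test system: modified S. cerevisiae; doses: single dose of 10 µM compound final, 0.25% DMSO; schedule: 48 h compound exposure at 30 °C; detection: absorbance (optical density) measured at 615 nm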

[3] = doxorubicin toxicity protection in MRP-1 cells – H69AR cells, CellTiter-Glo, duplicate, MRP-1 activator project, pilot screen (AID 807;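 active = viability increase at or above a cutoff of the median across tested compounds plus 3 SD, cut at about 8.5% in these data, passing the limit was not always enough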;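 also: compound pretreatment 18-22 h then 72 h combined with doxorubicin; 0% = doxorubicin alone and 100% = vehicle without doxorubicin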); settings: H69AR viability with doxorubicin, CellTiter-Glo luminescence; at 10 µM; active compounds read high
[4] = viability of HCT116 without oncogenic beta-catenin – human colon tumor cells, pilot screen (AID 823;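 active = cell viability at or below a set limit in both duplicate runs, the limit being the all-compound median minus 4 SD, cut at about 23% in these data, passing the limit was not always enough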;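 also: 0% = wells killed by 20 µM Hyamine and 100% = untreated DMSO cell wells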); settings: HCT116 beta-catenin knockout viability, CellTiter-Glo, 60 h; at 10 µM; active compounds read low
[5] = viability of PTEN-null HCT116 cells – cell-based, HCT116 clonal line, CellTiter-Glo, pilot screen (AID 824); settings: HCT116 PTEN-deleted viability, 60 h, at 10 µM, active compounds read low;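 also: 0% = 20 µM Hyamine control and 100% = vehicle cell control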
[6] = RAM pathway blockade in budding yeast – dse1pr::URA3 reporter, 5-FOA selection, pilot screen (AID 869;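 active = inhibition over a set limit, the all-compound mean plus 3 SD, in both replicate runs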;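 also: 0% = DMSO wells with no growth and 100% = 10 µM 1-NA-PP1 with full growth; RAM network block rescues cells from 5-FOA so hits raise OD615 growth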); settings: S. cerevisiae dse1pr::URA3 5-FOA growth, OD615, 2 d; at 10 µM; active compounds read high; strain carries analog-sensitive mutant Cbk1 kinase
[7] = RAM signaling pathway blockade in yeast – S. cerevisiae, Pdr1DBD-CYC8 efflux-inhibited sensitized strain, primary screen (AID 1298;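 active = RAM network inhibition above 8.4% in each of two replicates, 3 SD over the compound average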;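 also: 0% = DMSO untreated cells without growth and 100% = 10 µM 1-NA-PP1 full growth; higher means more yeast growth rescued from 5-FOA killing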); settings: S. cerevisiae cbk1-as DSE1-URA3 strain, 5-FOA growth OD615, 2 d; at 50 µM; active compounds read high

COc1ccc(S(=O)(=O)Cc2ccc(C(=O)NCc3ccco3)o2)cc1
inactive: growth inhibition [1] -3.02% | growth inhibition [2] -11.6% | viability increase [3] -4.28% | viability [4] 104% | viability [5] 97.4% | inhibition [6] 0.88% | RAM network inhibition [7] 0.47%

CC(=O)c1ccc(OCC(O)COc2ccc(C(C)=O)cc2)cc1
inactive: growth inhibition [1] -2.04% | growth inhibition [2] -4.87% | viability increase [3] 0.11% | viability [4] 96.2% | viability [5] 94.7% | inhibition [6] 1.22% | RAM network inhibition [7] 0.16%

COC(=O)c1ccccc1NC(=O)Nc1nnc(N2CCCCC2C)s1 (configuration not stated)
inactive: growth inhibition [1] -8.82% | growth inhibition [2] 5.2% | viability increase [3] -0.77% | viability [4] 64.3% | viability [5] 49.8% | inhibition [6] 0.815% | RAM network inhibition [7] 1.05%

CCOC(=O)N1CCc2c(sc(NC(=O)c3ccc(S(=O)(=O)N4CCCC4)cc3)c2C#N)C1
inactive: growth inhibition [1] -3.65% | growth inhibition [2] -5.41% | viability increase [3] -1.2% | viability [4] 99.1% | viability [5] 85% | inhibition [6] 2.04% | RAM network inhibition [7] 5.32%

CCOC(=O)Cc1csc(SCn2nnc3ccccc3c2=O)n1
inactive: growth inhibition [1] -8.4% | growth inhibition [2] -9.13% | viability increase [3] 0.7% | viability [4] 94.8% | viability [5] 94.8% | inhibition [6] 2.31% | RAM network inhibition [7] 1.31%

COc1ccc(N2C(=O)C3CCCN3C2c2ccc(C)cc2)cc1 (configuration not stated)
inactive: growth inhibition [1] -2.01% | growth inhibition [2] 2.53% | viability increase [3] -1.95% | viability [4] 97.6% | viability [5] 99.2% | inhibition [6] 1.94% | RAM network inhibition [7] -1.51%

O=C(Cn1c(=O)sc2ccccc21)N1CCOCC1
inactive: growth inhibition [1] -1.21% | growth inhibition [2] -4.46% | viability increase [3] -1.06% | viability [4] 95.5% | viability [5] 102% | inhibition [6] 0.485% | RAM network inhibition [7] 0.67%

CCc1cc2c(=O)c(-c3nc4ccccc4n3C)c(C(C)C)oc2c(CN2CCN(C)CC2)c1O
inactive: growth inhibition [1] -3.21% | growth inhibition [2] 8.45% | viability increase [3] -0.59% | viability [4] 69.4% | viability [5] 82.8% | inhibition [6] 1.74% | RAM network inhibition [7] 1.64%

CCOc1ccc(NC(=O)CSc2nnc(Cn3c(=O)sc4ccccc43)n2C)cc1
inactive: growth inhibition [1] -5.25% | growth inhibition [2] -0.055% | viability increase [3] -2.49% | viability [4] 98% | viability [5] 103% | inhibition [6] 0.83% | RAM network inhibition [7] 7.78%

O=C(NCCc1csc(-c2cccnc2)n1)c1ccco1
inactive: growth inhibition [1] 4.59% | growth inhibition [2] 4.47% | viability increase [3] -4.68% | viability [4] 105% | viability [5] 98.6% | inhibition [6] 0.97% | RAM network inhibition [7] 2.36%

Cc1ccc(C)c(Nc2ncnc3nc[nH]c23)c1
inactive: growth inhibition [1] -3.29% | growth inhibition [2] 0.02% | viability increase [3] -1.34% | viability [4] 103% | viability [5] 103% | inhibition [6] 1.55% | RAM network inhibition [7] 2.66%

Cc1ccc2c(CC(=O)Nc3nc(C)cs3)coc2c1
inactive: growth inhibition [1] -5.02% | growth inhibition [2] 0.02% | viability increase [3] 0.52% | viability [4] 76.5% | viability [5] 80.4% | inhibition [6] 1.38% | RAM network inhibition [7] 0.88%

O=C(c1cnc2n(c1=O)CCS2)N1CCN(C(c2ccccc2)c2ccc(Cl)cc2)CC1 (configuration not stated)
inactive: growth inhibition [1] -9.19% | growth inhibition [2] -3.16% | viability increase [3] -5.31% | viability [4] 79.1% | viability [5] 63.7% | inhibition [6] 1.31% | RAM network inhibition [7] 2.72%

O=C(c1cc(-c2cccs2)on1)N1CCCc2ccccc21
inactive: growth inhibition [1] -2.66% | growth inhibition [2] -4.53% | viability increase [3] -3.09% | viability [4] 103% | viability [5] 103% | inhibition [6] 2.58% | RAM network inhibition [7] -0.52%

CCO/C(C)=C1\C(=O)N(CC)c2ccccc21
inactive: growth inhibition [1] -9.62% | growth inhibition [2] -5.21% | viability increase [3] -1.57% | viability [4] 96.7% | viability [5] 97.2% | inhibition [6] -0.745% | RAM network inhibition [7] 2.08%

O=C1C(C=NCc2ccco2)=C(O)c2ccccc21
inactive: growth inhibition [1] -0.635% | growth inhibition [2] -1.76% | viability increase [3] -3.09% | viability [4] 82.1% | viability [5] 89.9% | inhibition [6] 0.74% | RAM network inhibition [7] -0.41%

CCC(C(=O)N1CC2(C)CC1CC(C)(C)C2)N1C(=O)c2ccccc2C1=O (configuration not stated)
inactive: growth inhibition [1] -2.71% | growth inhibition [2] -3.99% | viability increase [3] -3.05% | viability [4] 91.5% | viability [5] 96.8% | inhibition [6] 1.57% | RAM network inhibition [7] 6%

COc1ccccc1-c1cc(C(F)(F)F)nc(N2CCN(c3ccccc3)CC2)n1
inactive: growth inhibition [1] -2.88% | growth inhibition [2] -13.6% | viability increase [3] -1.89% | viability [4] 77.5% | viability [5] 78.8% | inhibition [6] 3.9% | RAM network inhibition [7] 4.72%

O=C(O)c1cccc(CN2C(=O)CSC2=O)c1
inactive: growth inhibition [1] -9.39% | growth inhibition [2] -12.3% | viability increase [3] -0.3% | viability [4] 95.7% | viability [5] 97.5% | inhibition [6] 0.91% | RAM network inhibition [7] 1.41%

CC(C)c1nc(SCC(=O)Nc2ccc3c(c2)OCCO3)c2c(=O)n(C)c(=O)n(C)c2n1
inactive: growth inhibition [1] 0.9% | growth inhibition [2] 4.21% | viability increase [3] -2.28% | viability [4] 85.4% | viability [5] 84.4% | inhibition [6] 3.59% | RAM network inhibition [7] 5.72%

CC(=O)/C(C(=N)N1CCN(C(c2ccccc2)c2ccccc2)CC1)=C(\C)O
inactive: growth inhibition [1] -2.42% | growth inhibition [2] -7.72% | viability increase [3] -2.93% | viability [4] 102% | viability [5] 91.2% | inhibition [6] -0.395% | RAM network inhibition [7] 2.41%

Nc1nc2n(n1)C(c1ccc(Cl)cc1)CC(c1ccc(F)cc1)N2 (configuration not stated)
inactive: growth inhibition [1] -3.33% | growth inhibition [2] 13% | viability increase [3] 5.31% | viability [4] 92.5% | viability [5] 80.8% | inhibition [6] 0.43% | RAM network inhibition [7] 5.91%

COc1ccc(C2C(C(=O)NCC3CCCO3)c3cc(OC)c(OC)cc3C(=O)N2C)cc1OC (configuration not stated)
inactive: growth inhibition [1] -13.5% | growth inhibition [2] -13.4% | viability increase [3] -1.75% | viability [4] 92.4% | viability [5] 99.7% | inhibition [6] 1.46% | RAM network inhibition [7] 0.94%

COc1ccc(Cl)cc1Nc1nc(N2CCCC2)nc(N2CCCC2)n1
inactive: growth inhibition [1] 2.74% | growth inhibition [2] 2.22% | viability increase [3] 0.95% | viability [4] 95.5% | viability [5] 93.3% | inhibition [6] 0.095% | RAM network inhibition [7] 6.43%

CCOC(=O)COc1cc2c(C(=O)OCC)c(C)oc2cc1Br
inactive: growth inhibition [1] -10% | growth inhibition [2] -2.66% | viability increase [3] -2.07% | viability [4] 89.3% | viability [5] 89.8% | inhibition [6] 1.04% | RAM network inhibition [7] 12.8%

O=C(C1Cc2ccccc2O1)N1CCCCC1 (configuration not stated)
inactive: growth inhibition [1] -0.465% | growth inhibition [2] 2.46% | viability increase [3] -1.5% | viability [4] 103% | viability [5] 101% | inhibition [6] 0.17% | RAM network inhibition [7] 4.37%

Clc1ccccc1C1CC(c2ccccc2)Nc2ncnn21 (configuration not stated)
inactive: growth inhibition [1] -10.9% | growth inhibition [2] -11.2% | viability increase [3] -1.24% | viability [4] 83.9% | viability [5] 81.2% | inhibition [6] 2.05% | RAM network inhibition [7] -0.69%

O=C(Oc1c(Cl)cc(Cl)c2cccnc12)N1CCOCC1
inactive: growth inhibition [1] -1.54% | growth inhibition [2] 2.49% | viability increase [3] -2.13% | viability [4] 99.7% | viability [5] 95.3% | inhibition [6] 0.74% | RAM network inhibition [7] 0.25%

O=C(Nc1c(C(=O)N2CCCCC2)cnn1-c1ccccc1)c1ccccc1
inactive: growth inhibition [1] -13.8% | growth inhibition [2] -4.25% | viability increase [3] -1.28% | viability [4] 105% | viability [5] 92% | inhibition [6] 1.99% | RAM network inhibition [7] 2.44%

Cc1cc(F)ccc1S(=O)(=O)Nc1c(C)n(C)n(-c2ccccc2)c1=O
inactive: growth inhibition [1] 1.71% | growth inhibition [2] 0.315% | viability increase [3] -1.59% | viability [4] 114% | viability [5] 93.7% | inhibition [6] 0.205% | RAM network inhibition [7] 2.26%

COc1ccc(OC)c(S(=O)(=O)Nc2ccc(OCC(=O)O)cc2)c1
inactive: growth inhibition [1] -9.87% | growth inhibition [2] -4.85% | viability increase [3] -0.45% | viability [4] 98.3% | viability [5] 91.1% | inhibition [6] 0.98% | RAM network inhibition [7] 2.71%

COc1ccc(Nc2nnc(Cc3ccccc3)c(=O)[nH]2)c(OC)c1
inactive: growth inhibition [1] -23.5% | growth inhibition [2] -17.1% | viability increase [3] 0.58% | viability [4] 93.5% | viability [5] 92.7% | inhibition [6] 1.52% | RAM network inhibition [7] 3.16%

CC1CCN(c2c(NCc3ccc(C(=O)NCC4COc5ccccc5O4)cc3)c(=O)c2=O)CC1 (configuration not stated)
inactive: growth inhibition [1] 2.94% | growth inhibition [2] 14.3% | viability increase [3] -2.96% | viability [4] 86.2% | viability [5] 96.2% | inhibition [6] 0.785% | RAM network inhibition [7] 4.87%

COc1c2c(nc3ccccc13)OC(C(C)(O)COC(C)=O)C2 (configuration not stated)
inactive: growth inhibition [1] -2.59% | growth inhibition [2] 5.38% | viability increase [3] -1.44% | viability [4] 98.6% | viability [5] 95.7% | inhibition [6] 0.275% | RAM network inhibition [7] 1.41%

Cn1nnnc1SCC(=O)c1cccs1
inactive: growth inhibition [1] -23.8% | growth inhibition [2] -13% | viability increase [3] -2.93% | viability [4] 93% | viability [5] 90.9% | inhibition [6] 1.24% | RAM network inhibition [7] 1.92%

Cc1cc(S(=O)(=O)N2CCN(c3ccc(F)cc3)CC2)c(C)s1
inactive: growth inhibition [1] -13.9% | growth inhibition [2] -7.43% | viability increase [3] -3.11% | viability [4] 60.9% | viability [5] 60.3% | inhibition [6] 1.69% | RAM network inhibition [7] 9.84%
